Compounds with a hit are over-represented: about 2.4% of the library has one in this group of screens.
dFosB activator – mouse delta FosB homodimer activation; purified delta FosB, TAMRA-CDK5 oligo fluorescence polarization; percent of positive-control signal above neutral wells; activation, % at 25 µM; 0.99% of 340,000 active; AID 493131;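 active means mean activation above about 17%, with every replicate also reaching it, limit read from the data, passing the limit was not always enough; inconclusive means only one of the two conditions met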
Cneo AK release – causes C. neoformans cell lysis; adenylate kinase release luminescence, 4 h; normalised: neutral wells 0, clomiphene wells 100; lysis activity, % at 15 µM; 0.2% of 360,000 active; AID 651654;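 active means mean lysis activity across replicates of at least 80%, whatever share of replicates individually reach that level; inactive means mean lysis activity below 80%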
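Test system: log-phase Cryptococcus neoformans yeast cells. Input: 5 × 10^6 yeast cells/mL. Medium: fresh YPD growth medium. Doses: single dose. Incubation: static 4 h at 37 °C with compound, 1 h detection. Measured by: luminescent adenylate kinase detection reagent. Read-out: signal increase indicating cell lysis. Benchmarks: Clomiphene.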
miR122 inh – inhibitors of miR-122 in Huh7 cells; activation (reporter increase), % at 12.5 µM; 0.3% of 340,000 active; Huh7 miR-122 Renilla luciferase sensor, 48 h; neutral wells = 0, positive control = 100; AID 602342;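 active means mean replicate activation score at least 90 and every replicate individually at or above 90; inconclusive means only one of the two criteria met; inactive means neither criterion met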;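 further: higher luciferase means less miR-122 activity so hits act as miR-122 inhibitors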
Rtt109 Vps75 – blocks Candida albicans Rtt109/Vps75 acetyltransferase activity. Q5AAJ8. inhibition, % at 34.9 µM. 0.16% of 330,000 active. purified Rtt109/Vps75, ThioGlo CoA-SH fluorescence, 4 h. AID 540336;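 active means inhibition of at least 50% in every replicate; inconclusive means best replicate reaches 50% inhibition but some replicates fall short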
Target sequence (Q5AAJ8 whole entry, looked up): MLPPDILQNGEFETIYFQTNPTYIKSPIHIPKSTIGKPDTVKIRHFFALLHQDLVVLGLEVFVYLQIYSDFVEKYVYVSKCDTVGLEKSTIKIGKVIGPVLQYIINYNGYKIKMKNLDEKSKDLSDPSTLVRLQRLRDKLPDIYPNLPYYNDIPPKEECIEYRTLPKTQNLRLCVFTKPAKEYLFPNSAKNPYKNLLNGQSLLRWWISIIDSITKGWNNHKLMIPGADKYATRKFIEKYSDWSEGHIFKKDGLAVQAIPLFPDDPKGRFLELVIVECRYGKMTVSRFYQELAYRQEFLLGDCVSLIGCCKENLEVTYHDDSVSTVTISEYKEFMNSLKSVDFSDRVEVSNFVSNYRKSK
HIV Env fusion – inhibitors of HIV Env-mediated cell fusion; HeLa-JRFL Env/CEM21 cell fusion, luciferase; inhibition, % at 12.3 µM; 1.1% of 360,000 active; AID 651610;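 active means mean replicate inhibition score of at least 50 and every replicate individually at or above 50; inconclusive means only one of the two criteria met; inactive means mean below 50 and not all replicates reaching 50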
INS-1E GSIS act – primary screen for activators of insulin secretion dependent on glucose, INS-1E cells, GLuc reporter luminescence | INS-1E GLuc reporter insulin secretion, 2-3 h | activation, % at 16.6 µM | 0.61% of 370,000 active | AID 743287;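 active means lowest replicate activation of at least 40%, so every replicate reaches that level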
A number is an active result; . = inactive; ? = inconclusive; / = no result shown; ! = not active in a repeat; [ ] = another dose, or the depositor's remark.

SMILES	dFosB activator	Cneo AK release	miR122 inh	Rtt109 Vps75	HIV Env fusion	INS-1E GSIS act
O=C(O/N=C1\CCS(=O)(=O)c2sccc21)c1ccccc1	.	.	170.0	.	/	.
CO[C@H]1CN(C)C(=O)c2ccc(NC(=O)NC(C)C)cc2OC[C@@H](C)N(C(=O)C2CCC2)C[C@@H]1C	/	.	.	/	.	.
CC1CCCC(C)N1CCCNC(=O)c1nn(C)c2c1CSc1ccccc1-2 (configuration not stated)	.	.	.	.	80	.
CN(CC(=O)Nc1ccc(Cl)cc1)S(=O)(=O)c1ccc2c(c1)n(C)c(=O)c(=O)n2C	.	.	.	.	.	.
COc1cc(S(=O)(=O)n2nc(C)cc2C)c(OC)cc1Cl	.	.	.	64.6	/	.
COc1ccc(CN(C)C(=O)c2cc(S(=O)(=O)N3CCCCCC3)ccc2OC)cc1OC	.	.	.	57	.	.
Cc1noc(C)c1S(=O)(=O)N(C)C[C@@H]1Oc2ccc(NC(=O)Nc3ccccc3)cc2CC(=O)N([C@@H](C)CO)C[C@@H]1C	/	/	.	/	84.8[16.7 µM]	.
O=C1CCCc2[nH]c3cccc(/C(=C/c4ccccc4)c4ccccc4)c3c21	.	.	.	.	70	.
NS(=O)(=O)c1ccc2nc(NC(=O)c3ccc4ncsc4c3)sc2c1	.	.	.	.	/	/
CCOc1cc2c3c(c1)C(C)CC(C)(C)N3C(=O)C2=O (configuration not stated)	.	.	.	.	104	.
O=C1C(=O)N(c2nccs2)C(c2ccccc2F)/C1=C(\O)c1ccc2c(c1)OCCO2 (configuration not stated)	.	.	.	.	59	.
CCCCCCCCN1C(=O)[C@H](CC(=O)NCc2ccc(OC)c(OC)c2)C[C@@]2(C(=O)OC)CC(C)(C)CC=C12	/	/	/	/	.	.
COc1ccc(C)cc1S(=O)(=O)Nc1cc(Cl)ccc1Cl	.	.	215	.	/	.
CC(C)(C)c1ccc(N/N=C(\C#N)S(=O)(=O)C(C)(C)C)cc1	.	/	/	.	.	.
COc1cc2c(cc1OC)-c1cc(Nc3ccccc3Br)nc(=O)n1CC2	.	.	.	.	.	73
Cc1noc(C)c1S(=O)(=O)N(C)C[C@H]1Oc2ccc(NC(=O)Nc3ccc(F)cc3)cc2CC(=O)N([C@@H](C)CO)C[C@H]1C	/	.	.	/	.	.
CC1C=NC(S(=O)(=O)N2CC[C@@H]3[C@H](CO)N(C)c4ccc(C#Cc5ccccc5)cc4[C@@H]32)=N1 (some centres not stated)	/	/	/	/	/	.
CC(C)Cn1c(N)c(C(=O)COC(=O)c2ccc3c(c2)OCCO3)c(=O)n(C)c1=O	.	.	.	.	.	.
Cc1nc(N2CCN(C(=O)COc3ccccc3)CC2)c2c(C)c(C)sc2n1	.	.	.	.	61.5	/
C[C@H](CO)N1C[C@H](C)[C@@H](CN(C)S(C)(=O)=O)Oc2ncc(C#CCN(C)C)cc2C1=O	/	.	.	/	.	.
COc1ccc([C@@H]2[C@@H]3C(=O)N(C(C)(C)C)C(=O)[C@@H]3[C@]3(Cc4ccc(Cl)cc4)C(=O)N(c4cccc(C)c4)C(=O)N23)cc1	.	.	.	.	90	.
COc1cccc(CNC(=O)CCn2c(=O)c3cccn3c3cccnc32)c1	.	.	.	.	.	.
CCCC(=O)Nc1ccc2c(c1)OC[C@H](C)N(Cc1cncnc1)C[C@@H](C)[C@H](OC)CN(C)C2=O	/	.	/	/	/	.
CCn1c(C)cc(C(=O)CN2C(=O)c3ccccc3S2(=O)=O)c1C	.	.	/	.	98.5	.
Cc1cccc(CNc2ncnc3ccc(-c4ccc5c(c4)OCCO5)cc23)c1	.	.	.	.	80	.
SMILES	dFosB activator	Cneo AK release	miR122 inh	Rtt109 Vps75	HIV Env fusion	INS-1E GSIS act
COc1ccc(OCCCC(=O)Nc2ccc(OC)c(S(=O)(=O)N3CCOCC3)c2)cc1	.	.	/	.	.	.
O=C(CCN1C(=O)/C(=C\c2ccccc2)SC1=S)NNC(=O)c1ccccc1O	20.3	.	.	.	.	.
CC=Cc1ccc2n(c1=O)C[C@H]1[C@H](CO)[C@@H](C(=O)NCc3ccc4c(c3)OCO4)[C@@H]2N1C(=O)C1CC1 (mixture of isomers)	/	104	.	/	/	.
O=C1c2cccnc2C(Nc2cccc(F)c2)N1Cc1ccco1 (configuration not stated)	.	.	.	.	.	70.5
C[C@@H]1CCCCO[C@@H](CN(C)Cc2ccc(C(=O)Nc3ccccc3N)cc2)[C@@H](C)CN([C@@H](C)CO)C(=O)c2cc(N(C)C)ccc2O1	/	/	/	/	/	.
O=C(C[C@@H]1CC[C@@H]2[C@H](COC[C@H](O)CN2C(=O)c2cnccn2)O1)NCc1ccc(Oc2ccccc2)cc1	/	.	.	/	/	.
C[C@@H]1CN([C@H](C)CO)C(=O)c2cccc(NC(=O)c3nc4ccccc4s3)c2O[C@H]1CN(C)C(=O)Nc1ccccc1	/	.	.	/	.	.
COCC(=O)N(C)C[C@H]1Oc2cc(-c3ccc(C#N)cc3)ccc2S(=O)(=O)N([C@@H](C)CO)C[C@H]1C	/	.	.	/	.	.
CN1C(=O)c2cccc3c(S(=O)(=O)NCc4ccco4)ccc1c23	.	.	.	.	/	/
COc1ccc(CN(C)C[C@H]2OCCCC[C@@H](C)Oc3ccc(NC(=O)c4ccccc4)cc3C(=O)N([C@H](C)CO)C[C@@H]2C)cc1	/	101.9!	.	/	.	.
Cn1c(=O)[nH]c(=O)c2c1nc([N+](=O)[O-])n2Cc1ccccc1	.	/	/	.	.	.
C/C=C/c1ccc([C@@H]2[C@@H](CO)N(C(C)=O)C23CN(C(=O)NC2CCCC2)C3)cc1	/	/	/	/	.	.
C[C@@H]1CN([C@H](C)CO)C(=O)c2cc(NC(=O)Nc3cccc4ccccc34)ccc2O[C@@H](C)CCCCO[C@@H]1CN(C)Cc1ccc2c(c1)OCO2	/	84	.	/	.	.
CCOC(=O)[C@@H]1[C@H]2COc3ccc(Br)cc3[C@@H]2N2C(=O)N(c3ccc(Cl)cc3)C(=O)[C@@]12C	.	.	.	.	66.7	.
Cc1ccc(-c2csc3ncnc(SCC(=O)O)c23)cc1	.	.	.	.	.	.
COc1ccc2oc(-c3ccncc3)cc(=O)c2c1	.	.	/	.	.	52.6
C[C@@H]1CCCCO[C@@H](CN(C)Cc2ccc(C(F)(F)F)cc2)[C@@H](C)CN([C@H](C)CO)C(=O)c2cc(NS(=O)(=O)c3ccc(F)cc3)ccc2O1	/	.	.	/	.	.
OC[C@@H]1[C@@H](c2ccc(C#CC3CCCC3)cc2)[C@@H]2CN(CCC(F)(F)F)CCCCN12	/	.	.	/	/	46
CCOC(=O)[C@@H]1[C@H]2COc3ccc(Br)cc3[C@@H]2N2C(=O)N(c3cccc(F)c3)C(=O)[C@@]12C	.	.	/	.	75.2	.
COCc1cc(C)c(C#N)c(=S)[nH]1	.	.	.	80	/	/
COc1ccc2c3c([nH]c2c1)[C@@H](CO)N(C(=O)c1cccnc1)CC31CCN(C(=O)NC(C)C)CC1	/	/	/	/	/	.
CCOc1ccc(C2c3[nH]c4ccccc4c3C[C@H]3C(=O)N(C4CCN(Cc5ccccc5)CC4)CC(=O)N23)cc1OC (some centres not stated)	35	.	/	.	.	.
